Results as given in publication PMC5598146 (Toxicology Reports, 2015).
“Also recorded” adds a separate entry of the source.

Columns and labels:
[1] = system: bred female Crl:CD(SD) rats; experiment: Dose range-finding developmental toxicity study; format: in vivo, rat; conditions: 125, 250, 500, 1000 mg/kg/day oral gavage, gestation Days 6-20
Sprague-Dawley rats = experiment: 28-Day dose-range finding toxicity study; format: in vivo, rat; conditions: 28 days
[2] = Dietary exposure estimate; conditions: 100 mg/kg bw/day vs 2400 μg/day
[3] = system: bred female Crl:CD(SD) rats; experiment: Definitive developmental toxicity study; format: in vivo, rat
Summary of the method: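 Bred female Crl:CD(SD) rats, 25/group, dosed once daily by oral gavage at 0, 250, 500 or 1000 mg/kg/day from gestation Days 6 through 20. Laparohysterectomy on gestation Day 21. Uteri, placentae and ovaries were examined; viable and dead fetuses, early and late resorptions, implantations and corpora lutea were counted; gravid uterine weight, net body weight and fetal weights were recorded.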

[4] = Relative oral bioavailability of sodium, phosphate and hemisulfate salts in rats; format: in vivo, Sprague-Dawley rats
Summary of the method: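 Male Sprague-Dawley rats, 4/group, received a single 30 mg/kg oral gavage dose in 1% methylcellulose of either parent acid or its sodium, phosphate or sulfate salt. Jugular-catheter blood was drawn at about 15 and 30 min and at 1, 2, 4, 8 and 24 h. Plasma parent was measured by LC/MS/MS with an internal standard. Relative AUClast and Cmax were corrected for molecular-weight differences.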

[5] = In vitro oxidative metabolism, rat liver microsomes; format: in vitro ADME
Summary of the method: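 Pooled mixed-gender liver microsomes (human or Sprague-Dawley rat) were incubated with test compound plus NADPH for 60 min at 37 °C, then quenched with acetonitrile. Controls: time-zero and 60-min incubations without NADPH, plus testosterone incubations to confirm microsomal activity. Metabolites were sought by LC/MS full-scan analysis with UV detection at 214, 240 and 254 nm.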

[6] = male, Sprague-Dawley, rat, plasma, po, 30 mg/kg

For Cc1nc2cccc(OCC(C)(C)C(=O)NC(C)C)c2c(N)c1C(=O)O [S9632, 4-amino-5-(3-(isopropylamino)-2,2-dimethyl-3-oxopropoxy)-2-methylquinoline-3-carboxylic acid], the Findings [1] was “No maternal toxicity or effects on intrauterine growth and survival up to 1000 mg/kg/day”, the Findings (Sprague-Dawley rats; 10, 30, 100 mg/kg/day food ad-mix) was “No test-article related findings” and the NOEL (Sprague-Dawley rats; food ad-mix, male and female rats, highest dose tested) was 100 mg/kg/day. For the same compound, the “NOAEL (90-day) relative to estimated dietary exposure” value [2] was 2500 times, the “Corpora Lutea, Mean” value ([3]; 250 mg/kg/d) was 16.3 and the “Corpora Lutea, Total” value ([3]; 250 mg/kg/d) was 407. For the same compound, the “Dead fetuses, Mean” value ([3]; 250 mg/kg/d) was 0, the “Dead fetuses, Total” value ([3]; 250 mg/kg/d) was 0 and the “Fetal Wt., Mean” value ([3]; 250 mg/kg/d) was 5.5 g. The “Fetuses Sex F, Mean” value ([3]; 250 mg/kg/d) was 6.8, the “Fetuses Sex F, Total” value ([3]; 250 mg/kg/d) was 169 and the “Fetuses Sex M, Mean” value ([3]; 250 mg/kg/d) was 7.6. The “Fetuses Sex M, Total” value ([3]; 250 mg/kg/d) was 189, the “Implant. sites, Mean” value ([3]; 250 mg/kg/d) was 15.3 and the “Implant. sites, Total” value ([3]; 250 mg/kg/d) was 382. For the same compound, the “Post-implant. loss, Mean” value ([3]; 250 mg/kg/d) was 1.0, the “Post-implant. loss, Total” value ([3]; 250 mg/kg/d) was 24 and the “Pre-implant. loss, Mean” value ([3]; 250 mg/kg/d) was 1.0. The “Pre-implant. loss, Total” value ([3]; 250 mg/kg/d) was 25, the “Resorptions Early, Mean” value ([3]; 250 mg/kg/d) was 1.0 and the “Resorptions Early, Total” value ([3]; 250 mg/kg/d) was 24. The “Resorptions Late, Mean” value ([3]; 250 mg/kg/d) was 0, the “Resorptions Late, Total” value ([3]; 250 mg/kg/d) was 0 and the “Viable fetuses, Mean” value ([3]; 250 mg/kg/d) was 14.3. For the same compound, the “Viable fetuses, Total” value ([3]; 250 mg/kg/d) was 358, the “Malformations, fetuses (litters)” value ([3]; 250 mg/kg/day) was 1(1) and the “Corpora Lutea, Mean” value ([3]; 500 mg/kg/d) was 16.8. The “Corpora Lutea, Total” value ([3]; 500 mg/kg/d) was 421, the “Dead fetuses, Mean” value ([3]; 500 mg/kg/d) was 0 and the “Dead fetuses, Total” value ([3]; 500 mg/kg/d) was 0. The “Fetal Wt., Mean” value ([3]; 500 mg/kg/d) was 5.4 g, the “Fetuses Sex F, Mean” value ([3]; 500 mg/kg/d) was 7.4 and the “Fetuses Sex F, Total” value ([3]; 500 mg/kg/d) was 184. The “Fetuses Sex M, Mean” value ([3]; 500 mg/kg/d) was 7.1, the “Fetuses Sex M, Total” value ([3]; 500 mg/kg/d) was 177 and the “Implant. sites, Mean” value ([3]; 500 mg/kg/d) was 15.3. The “Implant. sites, Total” value ([3]; 500 mg/kg/d) was 383, the “Post-implant. loss, Mean” value ([3]; 500 mg/kg/d) was 0.9 and the “Post-implant. loss, Total” value ([3]; 500 mg/kg/d) was 22. For the same compound, the “Pre-implant. loss, Mean” value ([3]; 500 mg/kg/d) was 1.5, the “Pre-implant. loss, Total” value ([3]; 500 mg/kg/d) was 38 and the “Resorptions Early, Mean” value ([3]; 500 mg/kg/d) was 0.5. The “Resorptions Early, Total” value ([3]; 500 mg/kg/d) was 12, the “Resorptions Late, Mean” value ([3]; 500 mg/kg/d) was 0.4 and the “Resorptions Late, Total” value ([3]; 500 mg/kg/d) was 10. The “Viable fetuses, Mean” value ([3]; 500 mg/kg/d) was 14.4, the “Viable fetuses, Total” value ([3]; 500 mg/kg/d) was 361 and the “Malformations, fetuses (litters)” value ([3]; 500 mg/kg/day) was 1(1). The “Corpora Lutea, Mean” value ([3]; 1000 mg/kg/d) was 16.5, the “Corpora Lutea, Total” value ([3]; 1000 mg/kg/d) was 413 and the “Dead fetuses, Mean” value ([3]; 1000 mg/kg/d) was 0. The “Dead fetuses, Total” value ([3]; 1000 mg/kg/d) was 0, the “Fetal Wt., Mean” value ([3]; 1000 mg/kg/d) was 5.6 g and the “Fetuses Sex F, Mean” value ([3]; 1000 mg/kg/d) was 7.8. The “Fetuses Sex F, Total” value ([3]; 1000 mg/kg/d) was 194, the “Fetuses Sex M, Mean” value ([3]; 1000 mg/kg/d) was 7.2 and the “Fetuses Sex M, Total” value ([3]; 1000 mg/kg/d) was 181. The “Implant. sites, Mean” value ([3]; 1000 mg/kg/d) was 15.7, the “Implant. sites, Total” value ([3]; 1000 mg/kg/d) was 393 and the “Post-implant. loss, Mean” value ([3]; 1000 mg/kg/d) was 0.7. The “Post-implant. loss, Total” value ([3]; 1000 mg/kg/d) was 18, the “Pre-implant. loss, Mean” value ([3]; 1000 mg/kg/d) was 0.80 and the “Pre-implant. loss, Total” value ([3]; 1000 mg/kg/d) was 20. The “Resorptions Early, Mean” value ([3]; 1000 mg/kg/d) was 0.7, the “Resorptions Early, Total” value ([3]; 1000 mg/kg/d) was 18 and the “Resorptions Late, Mean” value ([3]; 1000 mg/kg/d) was 0. The “Resorptions Late, Total” value ([3]; 1000 mg/kg/d) was 0, the “Viable fetuses, Mean” value ([3]; 1000 mg/kg/d) was 15.0 and the “Viable fetuses, Total” value ([3]; 1000 mg/kg/d) was 375. For the same compound, the “Malformations, fetuses (litters)” value ([3]; 1000 mg/kg/day) was 3(3), the AUC(0-t) [4, 6] was 59.6 ± 26.1 ng·h/mL and the Cmax [4, 6] was 38.7 ± 24.5 ng/mL. The “%Cmax Relative to S9632” value ([4]; single oral 30 mg/kg, male rats, corrected for molecular weight) was 100.0%, the “Metabolism (Phase I biotransformations)” value ([5]; 10 µM, 60 min, 37 °C, NADPH) was “not metabolized; also recorded: No Phase I biotransformations” and the “Level above which no metabolism was observed” value ([5]; 60 min incubation) was ≤ 0.1 % of the parent drug.
